In the M2OR odorant receptor database:

What was measured:
Settings in all cases: stereoisomer not certain
Or1m1 (Mus musculus) = target: T1, Or1m1 (Mus musculus) (UniProt Q8VFM9)
T1 sequence (whole entry): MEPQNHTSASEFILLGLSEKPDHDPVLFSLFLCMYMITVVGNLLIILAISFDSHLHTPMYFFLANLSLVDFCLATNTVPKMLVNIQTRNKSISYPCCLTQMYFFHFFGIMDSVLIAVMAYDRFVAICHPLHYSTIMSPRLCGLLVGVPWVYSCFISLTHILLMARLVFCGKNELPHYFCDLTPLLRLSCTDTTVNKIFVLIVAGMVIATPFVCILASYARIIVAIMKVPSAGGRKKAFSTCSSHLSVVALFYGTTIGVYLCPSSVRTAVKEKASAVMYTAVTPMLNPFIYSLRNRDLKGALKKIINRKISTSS
Summary of the method: (§1)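 Transient luciferase assays in mammalian cell lines were common, though methods varied by source. The values come from published papers and their supplementary material, with extra details from the original authors when needed. Responsive refers to a measured signal the original authors judged statistically different from baseline, and non-responsive (inactive) to the remainder.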

Or5ar1 (Mus musculus) = target: T2, Or5ar1 (Mus musculus) (UniProt Q8VGS3)
T2 sequence (whole entry): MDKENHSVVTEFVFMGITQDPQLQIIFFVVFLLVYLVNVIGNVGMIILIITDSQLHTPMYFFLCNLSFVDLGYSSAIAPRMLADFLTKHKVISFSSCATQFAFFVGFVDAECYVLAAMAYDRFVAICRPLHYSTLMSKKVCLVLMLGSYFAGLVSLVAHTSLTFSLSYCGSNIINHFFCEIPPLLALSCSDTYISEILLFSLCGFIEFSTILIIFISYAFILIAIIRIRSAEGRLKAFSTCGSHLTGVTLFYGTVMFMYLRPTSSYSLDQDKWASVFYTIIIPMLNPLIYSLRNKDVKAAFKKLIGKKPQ
Summary of the method: as §1

UniProt A2ATE5 = target: T3, UniProt A2ATE5
T3 sequence (whole entry): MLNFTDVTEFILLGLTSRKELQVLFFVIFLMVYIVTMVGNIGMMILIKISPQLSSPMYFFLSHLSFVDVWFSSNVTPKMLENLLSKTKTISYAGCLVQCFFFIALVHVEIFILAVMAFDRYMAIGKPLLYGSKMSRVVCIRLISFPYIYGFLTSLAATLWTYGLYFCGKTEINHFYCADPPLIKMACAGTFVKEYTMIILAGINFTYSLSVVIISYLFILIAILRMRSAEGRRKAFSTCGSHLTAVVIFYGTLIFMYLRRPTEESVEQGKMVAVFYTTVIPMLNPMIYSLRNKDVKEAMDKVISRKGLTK
Summary of the method: as §1

UniProt A2AVB0 = target: T4, UniProt A2AVB0
T4 sequence (whole entry): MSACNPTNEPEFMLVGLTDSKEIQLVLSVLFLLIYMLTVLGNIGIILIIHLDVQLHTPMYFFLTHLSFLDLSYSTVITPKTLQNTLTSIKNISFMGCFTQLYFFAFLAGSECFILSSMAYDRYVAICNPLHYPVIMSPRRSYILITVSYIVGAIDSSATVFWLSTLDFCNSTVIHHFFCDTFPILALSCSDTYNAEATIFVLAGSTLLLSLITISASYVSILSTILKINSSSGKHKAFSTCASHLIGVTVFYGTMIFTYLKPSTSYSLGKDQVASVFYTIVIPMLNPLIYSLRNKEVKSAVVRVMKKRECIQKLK
Summary of the method: as §1

Or2c1 (Mus musculus) = target: T5, Or2c1 (Mus musculus) (UniProt P23275)
T5 sequence (whole entry): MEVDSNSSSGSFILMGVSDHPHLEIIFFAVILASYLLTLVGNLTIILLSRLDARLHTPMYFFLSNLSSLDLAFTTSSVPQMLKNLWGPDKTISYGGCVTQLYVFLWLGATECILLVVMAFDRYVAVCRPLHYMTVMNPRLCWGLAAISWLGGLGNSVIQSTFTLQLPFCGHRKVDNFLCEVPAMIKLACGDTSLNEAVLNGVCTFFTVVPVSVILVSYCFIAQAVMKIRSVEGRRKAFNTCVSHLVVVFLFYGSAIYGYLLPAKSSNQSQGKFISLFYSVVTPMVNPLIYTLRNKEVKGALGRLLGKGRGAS
Summary of the method: as §1

Or5p80 (Mus musculus) = target: T6, Or5p80 (Mus musculus) (UniProt Q8VG42)
T6 sequence (whole entry): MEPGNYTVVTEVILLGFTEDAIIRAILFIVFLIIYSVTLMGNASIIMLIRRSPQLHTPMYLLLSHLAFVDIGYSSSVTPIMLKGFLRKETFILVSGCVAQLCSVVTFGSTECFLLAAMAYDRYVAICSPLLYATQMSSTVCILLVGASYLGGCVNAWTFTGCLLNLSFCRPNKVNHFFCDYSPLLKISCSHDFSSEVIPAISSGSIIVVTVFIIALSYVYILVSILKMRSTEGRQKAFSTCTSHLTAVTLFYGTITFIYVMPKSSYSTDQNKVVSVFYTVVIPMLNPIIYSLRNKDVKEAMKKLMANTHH
Summary of the method: as §1

Or7a40 (Mus musculus) = target: T7, Or7a40 (Mus musculus) (UniProt Q9JHB2)
T7 sequence (whole entry): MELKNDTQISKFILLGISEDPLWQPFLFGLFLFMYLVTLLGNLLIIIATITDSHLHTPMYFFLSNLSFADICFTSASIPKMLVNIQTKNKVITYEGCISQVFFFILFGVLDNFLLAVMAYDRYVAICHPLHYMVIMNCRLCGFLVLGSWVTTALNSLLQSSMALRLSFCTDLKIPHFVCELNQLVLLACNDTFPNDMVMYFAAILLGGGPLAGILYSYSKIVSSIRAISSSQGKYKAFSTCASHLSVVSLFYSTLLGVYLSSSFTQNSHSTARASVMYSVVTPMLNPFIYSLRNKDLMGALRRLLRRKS
Summary of the method: as §1

UniProt A2AVB5 = target: T8, UniProt A2AVB5
T8 sequence (whole entry): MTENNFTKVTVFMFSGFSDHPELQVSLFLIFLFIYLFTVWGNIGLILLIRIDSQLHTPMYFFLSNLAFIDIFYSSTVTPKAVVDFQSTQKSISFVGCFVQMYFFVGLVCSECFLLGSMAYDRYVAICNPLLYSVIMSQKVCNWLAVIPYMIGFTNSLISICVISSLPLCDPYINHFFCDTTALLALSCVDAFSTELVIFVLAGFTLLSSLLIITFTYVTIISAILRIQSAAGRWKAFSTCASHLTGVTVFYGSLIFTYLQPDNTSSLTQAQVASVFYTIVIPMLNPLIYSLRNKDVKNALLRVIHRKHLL
Summary of the method: as §1

OR9G9 (Homo sapiens) = OR9G9 (Homo sapiens) (UniProt P0C7N8)
Sequence of OR9G9 (Homo sapiens) (P0C7N8 whole entry): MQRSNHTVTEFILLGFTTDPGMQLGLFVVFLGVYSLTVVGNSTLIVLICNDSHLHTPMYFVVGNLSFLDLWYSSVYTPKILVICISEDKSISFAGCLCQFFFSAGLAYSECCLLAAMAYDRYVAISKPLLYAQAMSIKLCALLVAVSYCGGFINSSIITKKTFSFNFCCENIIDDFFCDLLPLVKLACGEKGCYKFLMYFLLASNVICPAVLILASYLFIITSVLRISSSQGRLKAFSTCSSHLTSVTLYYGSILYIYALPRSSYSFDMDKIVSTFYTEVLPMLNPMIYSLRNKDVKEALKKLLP
Summary of the method: as §1

OR9I1 (Homo sapiens) = OR9I1 (Homo sapiens) (UniProt Q8NGQ6)
Sequence of OR9I1 (Homo sapiens) (Q8NGQ6 whole entry): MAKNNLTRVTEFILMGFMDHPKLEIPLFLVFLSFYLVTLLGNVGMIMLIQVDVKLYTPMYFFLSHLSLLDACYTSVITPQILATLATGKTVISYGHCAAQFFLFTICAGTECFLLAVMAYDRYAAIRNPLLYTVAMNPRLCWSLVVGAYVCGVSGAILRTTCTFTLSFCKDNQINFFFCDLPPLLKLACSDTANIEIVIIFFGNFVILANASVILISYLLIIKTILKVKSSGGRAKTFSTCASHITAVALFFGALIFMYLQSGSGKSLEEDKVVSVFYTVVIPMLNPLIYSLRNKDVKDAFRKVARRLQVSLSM
Summary of the method: as §1

OR9K2 (Homo sapiens) = OR9K2 (Homo sapiens) (UniProt Q8NGE7)
Sequence of OR9K2 (Homo sapiens) (Q8NGE7 whole entry): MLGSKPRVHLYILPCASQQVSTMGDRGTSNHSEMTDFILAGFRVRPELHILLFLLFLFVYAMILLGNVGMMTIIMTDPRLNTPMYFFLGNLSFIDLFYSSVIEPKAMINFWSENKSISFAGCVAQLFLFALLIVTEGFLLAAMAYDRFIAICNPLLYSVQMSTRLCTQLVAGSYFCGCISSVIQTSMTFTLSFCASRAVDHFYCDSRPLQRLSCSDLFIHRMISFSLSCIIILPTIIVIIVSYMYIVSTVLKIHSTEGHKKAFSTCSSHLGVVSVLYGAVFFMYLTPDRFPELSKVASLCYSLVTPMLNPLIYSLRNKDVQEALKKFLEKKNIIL
Summary of the method: as §1

OR9Q1 (Homo sapiens) = OR9Q1 (Homo sapiens) (UniProt Q8NGQ5)
Sequence of OR9Q1 (Homo sapiens) (Q8NGQ5 whole entry): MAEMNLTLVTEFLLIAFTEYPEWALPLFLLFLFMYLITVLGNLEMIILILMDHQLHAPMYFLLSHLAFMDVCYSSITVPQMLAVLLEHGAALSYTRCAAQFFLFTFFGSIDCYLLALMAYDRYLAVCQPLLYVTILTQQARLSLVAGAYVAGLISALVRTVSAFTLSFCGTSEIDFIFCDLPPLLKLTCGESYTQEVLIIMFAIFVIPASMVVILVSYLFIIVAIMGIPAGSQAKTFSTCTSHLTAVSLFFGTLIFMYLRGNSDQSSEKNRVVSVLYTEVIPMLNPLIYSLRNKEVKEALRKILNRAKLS
Summary of the method: as §1

OR9Q2 (Homo sapiens) = OR9Q2 (Homo sapiens) (UniProt Q8NGE9)
Sequence of OR9Q2 (Homo sapiens) (Q8NGE9 whole entry): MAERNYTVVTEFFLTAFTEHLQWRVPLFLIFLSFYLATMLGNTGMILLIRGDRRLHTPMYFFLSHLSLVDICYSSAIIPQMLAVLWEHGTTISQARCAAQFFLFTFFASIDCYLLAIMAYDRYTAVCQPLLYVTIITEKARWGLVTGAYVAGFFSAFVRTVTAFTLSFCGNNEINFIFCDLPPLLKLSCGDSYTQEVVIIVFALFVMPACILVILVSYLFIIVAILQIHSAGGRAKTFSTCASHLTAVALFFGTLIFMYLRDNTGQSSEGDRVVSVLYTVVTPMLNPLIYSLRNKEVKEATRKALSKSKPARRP
Summary of the method: as §1

Or5an6 (Mus musculus) = Or5an6 (Mus musculus) (UniProt Q8VFV4)
Sequence of Or5an6 (Mus musculus) (Q8VFV4 whole entry): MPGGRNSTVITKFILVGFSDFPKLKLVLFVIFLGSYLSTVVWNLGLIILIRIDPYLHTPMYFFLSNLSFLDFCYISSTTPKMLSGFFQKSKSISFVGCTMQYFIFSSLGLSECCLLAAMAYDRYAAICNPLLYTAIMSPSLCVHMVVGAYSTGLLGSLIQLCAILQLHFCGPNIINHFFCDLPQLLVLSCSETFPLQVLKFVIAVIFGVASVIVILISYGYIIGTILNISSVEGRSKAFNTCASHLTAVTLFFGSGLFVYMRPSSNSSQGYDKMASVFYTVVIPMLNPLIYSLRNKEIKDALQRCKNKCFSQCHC
Summary of the method: as §1

[1] = target: Olr226 (Rattus norvegicus) (UniProt P23270)
Sequence of Olr226 (Rattus norvegicus) (P23270 whole entry): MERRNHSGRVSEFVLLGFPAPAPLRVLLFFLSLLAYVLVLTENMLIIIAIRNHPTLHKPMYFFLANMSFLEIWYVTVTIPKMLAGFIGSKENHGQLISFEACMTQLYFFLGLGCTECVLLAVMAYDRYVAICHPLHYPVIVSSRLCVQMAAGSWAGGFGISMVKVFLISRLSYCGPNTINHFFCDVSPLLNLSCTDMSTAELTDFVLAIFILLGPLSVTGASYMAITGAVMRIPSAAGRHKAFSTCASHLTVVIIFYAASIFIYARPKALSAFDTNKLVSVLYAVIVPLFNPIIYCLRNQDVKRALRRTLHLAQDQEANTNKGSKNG
Summary of the method: as §1

OR9G9 = system: OR9G9
Sequence of OR9G9 (as listed by the source): as the sequence (P0C7N8 whole entry) above, with C193G counted along it
Summary of the method: as §1

OR9K2 R207H = system: OR9K2 R207H
Sequence of OR9K2 R207H (as listed by the source, stated change not applied): as the sequence (Q8NGE7 whole entry) above, with R207H counted along it
Summary of the method: as §1

OR9Q1 A83T = system: OR9Q1 A83T
Sequence of OR9Q1 A83T (as listed by the source, stated change not applied): as the sequence (Q8NGQ5 whole entry) above, with A83T counted along it
Summary of the method: as §1

OR9Q2 C179R = system: OR9Q2 C179R
Sequence of OR9Q2 C179R (as listed by the source, stated change not applied): as the sequence (Q8NGE9 whole entry) above, with C179R counted along it
Summary of the method: as §1

Measured: odorant receptor agonist call

C=C(C)C1CC=C(C=O)CC1 (stereo not drawn)
inactive: Or1m1 (Mus musculus) | Or5ar1 (Mus musculus) | UniProt A2ATE5 | UniProt A2AVB0

CCC1CCC(=O)O1 (stereo not drawn)
inactive: Or2c1 (Mus musculus) | Or5ar1 (Mus musculus) | Or5p80 (Mus musculus) | Or7a40 (Mus musculus) | UniProt A2AVB5

Cc1c([N+](=O)[O-])c(C)c([N+](=O)[O-])c(C(C)(C)C)c1[N+](=O)[O-]
active: Or5an6 (Mus musculus)
inactive: OR9G9 (Homo sapiens) | OR9I1 (Homo sapiens) | OR9K2 (Homo sapiens) | OR9Q1 (Homo sapiens) | OR9Q2 (Homo sapiens)

CSSC
inactive: Or1m1 (Mus musculus) | Or5ar1 (Mus musculus) | UniProt A2ATE5 | UniProt A2AVB0

C=CCc1ccccc1
inactive: Or5ar1 (Mus musculus) | Or5p80 (Mus musculus) | Or7a40 (Mus musculus) | UniProt A2AVB5
active: Or2c1 (Mus musculus)

CC(C=O)Cc1ccc2c(c1)OCO2 (stereo not drawn)
inactive: [1] | Or1m1 (Mus musculus) | Or5ar1 (Mus musculus) | UniProt A2ATE5 | UniProt A2AVB0

CCCCC(Br)C(=O)O (stereo not drawn)
inactive: Or1m1 (Mus musculus) | Or5ar1 (Mus musculus) | UniProt A2ATE5 | UniProt A2AVB0

OCc1ccc2c(c1)OCO2
inactive: Or1m1 (Mus musculus) | Or5ar1 (Mus musculus) | UniProt A2ATE5 | UniProt A2AVB0

C=CCOC(=O)Cc1ccccc1
active: Or2c1 (Mus musculus)
inactive: OR9G9 | OR9I1 (Homo sapiens) | OR9K2 (Homo sapiens) | OR9K2 R207H | OR9Q1 (Homo sapiens) | OR9Q1 A83T | OR9Q2 (Homo sapiens) | OR9Q2 C179R | Or1m1 (Mus musculus) | Or5ar1 (Mus musculus) | Or5p80 (Mus musculus) | Or7a40 (Mus musculus) | UniProt A2ATE5 | UniProt A2AVB0 | UniProt A2AVB5
